{"source": "ChEMBL document CHEMBL1136530", "about": "“Synthesis, stereochemical assignment and biological activity of a novel series of C-4\" modified aza-macrolides” (2003)", "type_in_all_cases": "functional", "key": {"Escherichia coli": {"tested_on": "Escherichia coli", "assay": "Minimum inhibitory concentration against Escherichia coli"}, "Pasteurella multocida": {"tested_on": "Pasteurella multocida", "assay": "Minimum inhibitory concentration against Pasteurella multocida", "how_it_was_run": "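P. multocida strain 59A0067 (turkey origin), grown overnight on BHI plates; colonies in saline at OD625 0.09 (0.5 McFarland), diluted 1:100 in BHI broth. Two-fold serial dilutions in BHI microdilution, about 5×10⁵ cfu/mL final, 37 °C for 18 h. MIC is the lowest concentration with A600 ≤ 0.025.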"}, "Mus musculus": {"tested_on": "Mus musculus", "assay": "In vivo effective dose against Pasteurella multocida infection in mouse", "how_it_was_run": "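Mice infected with P. multocida serotype 5A. Subcutaneous dosing 0.5 h post-infection at 5 to 80 mg/kg. ED50 calculated from the number of mice surviving four days after infection.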"}}, "data": [{"smiles": "CC[C@H]1OC(=O)[C@H](C)[C@@H](O[C@H]2C[C@@](C)(OC)[C@@](O)(c3ccccn3)[C@H](C)O2)[C@H](C)[C@@H](O[C@@H]2O[C@H](C)C[C@H](N(C)C)[C@H]2O)[C@](C)(O)C[C@@H](C)CN[C@H](C)[C@@H](O)[C@]1(C)O", "values": [{"measurement": "MIC", "setting": "Escherichia coli", "result": 3.13, "unit": "µg/mL"}, {"measurement": "MIC", "setting": "Pasteurella multocida", "result": 0.78, "unit": "µg/mL"}, {"measurement": "ED50", "setting": "Mus musculus", "result": "> 40", "unit": "mg/kg"}]}, {"smiles": "CC[C@H]1OC(=O)[C@H](C)[C@@H](O[C@H]2C[C@@](C)(OC)[C@@](O)(c3nccn3C)[C@H](C)O2)[C@H](C)[C@@H](O[C@@H]2O[C@H](C)C[C@H](N(C)C)[C@H]2O)[C@](C)(O)C[C@@H](C)CN(C)[C@H](C)[C@@H](O)[C@]1(C)O", "values": [{"measurement": "MIC", "setting": "Escherichia coli", "result": 0.39, "unit": "µg/mL"}, {"measurement": "MIC", "setting": "Pasteurella multocida", "result": 0.05, "unit": "µg/mL"}]}, {"smiles": "CC[C@H]1OC(=O)[C@H](C)[C@@H](O[C@H]2C[C@@](C)(OC)[C@@](O)(c3ccccc3)[C@H](C)O2)[C@H](C)[C@@H](O[C@@H]2O[C@H](C)C[C@H](N(C)C)[C@H]2O)[C@](C)(O)C[C@@H](C)CN[C@H](C)[C@@H](O)[C@]1(C)O", "values": [{"measurement": "MIC", "setting": "Escherichia coli", "result": 12.5, "unit": "µg/mL"}, {"measurement": "MIC", "setting": "Pasteurella multocida", "result": 3.13, "unit": "µg/mL"}]}, {"smiles": "C#C[C@@]1(O)[C@H](C)O[C@@H](O[C@H]2[C@H](C)[C@@H](O[C@@H]3O[C@H](C)C[C@H](N(C)C)[C@H]3O)[C@](C)(O)C[C@@H](C)CN(C)[C@H](C)[C@@H](O)[C@](C)(O)[C@@H](CC)OC(=O)[C@@H]2C)C[C@@]1(C)OC", "values": [{"measurement": "MIC", "setting": "Escherichia coli", "result": 0.78, "unit": "µg/mL"}, {"measurement": "MIC", "setting": "Pasteurella multocida", "result": 0.1, "unit": "µg/mL"}, {"measurement": "ED50", "setting": "Mus musculus", "result": 33, "unit": "mg/kg"}]}, {"smiles": "C=CC[C@@]1(O)[C@H](C)O[C@@H](O[C@H]2[C@H](C)[C@@H](O[C@@H]3O[C@H](C)C[C@H](N(C)C)[C@H]3O)[C@](C)(O)C[C@@H](C)CN[C@H](C)[C@@H](O)[C@](C)(O)[C@@H](CC)OC(=O)[C@@H]2C)C[C@@]1(C)OC", "values": [{"measurement": "MIC", "setting": "Escherichia coli", "result": 0.78, "unit": "µg/mL"}, {"measurement": "MIC", "setting": "Pasteurella multocida", "result": "< 0.1", "unit": "µg/mL"}, {"measurement": "ED50", "setting": "Mus musculus", "result": 58, "unit": "mg/kg"}]}, {"smiles": "CC[C@H]1OC(=O)[C@H](C)[C@@H](O[C@H]2C[C@@](C)(OC)[C@@](O)(CCO)[C@H](C)O2)[C@H](C)[C@@H](O[C@@H]2O[C@H](C)C[C@H](N(C)C)[C@H]2O)[C@](C)(O)C[C@@H](C)CN[C@H](C)[C@@H](O)[C@]1(C)O", "values": [{"measurement": "MIC", "setting": "Escherichia coli", "result": 6.25, "unit": "µg/mL"}, {"measurement": "MIC", "setting": "Pasteurella multocida", "result": 0.39, "unit": "µg/mL"}]}, {"smiles": "CC[C@H]1OC(=O)[C@H](C)[C@@H](O[C@H]2C[C@@](C)(OC)[C@@](O)(C#CCN(C)C)[C@H](C)O2)[C@H](C)[C@@H](O[C@@H]2O[C@H](C)C[C@H](N(C)C)[C@H]2O)[C@](C)(O)C[C@@H](C)CN(C)[C@H](C)[C@@H](O)[C@]1(C)O", "values": [{"measurement": "MIC", "setting": "Escherichia coli", "result": 0.39, "unit": "µg/mL"}, {"measurement": "MIC", "setting": "Pasteurella multocida", "result": 0.1, "unit": "µg/mL"}, {"measurement": "ED50", "setting": "Mus musculus", "result": 40, "unit": "mg/kg"}]}, {"smiles": "CC[C@H]1OC(=O)[C@H](C)[C@@H](O[C@H]2C[C@@](C)(OC)[C@@](O)(c3ccco3)[C@H](C)O2)[C@H](C)[C@@H](O[C@@H]2O[C@H](C)C[C@H](N(C)C)[C@H]2O)[C@](C)(O)C[C@@H](C)CN[C@H](C)[C@@H](O)[C@]1(C)O", "values": [{"measurement": "MIC", "setting": "Escherichia coli", "result": 1.56, "unit": "µg/mL"}, {"measurement": "MIC", "setting": "Pasteurella multocida", "result": 0.2, "unit": "µg/mL"}, {"measurement": "ED50", "setting": "Mus musculus", "result": 72, "unit": "mg/kg"}]}, {"smiles": "CC[C@H]1OC(=O)[C@H](C)[C@@H](O[C@H]2C[C@@](C)(OC)[C@@](O)(CCCOC)[C@H](C)O2)[C@H](C)[C@@H](O[C@@H]2O[C@H](C)C[C@H](N(C)C)[C@H]2O)[C@](C)(O)C[C@@H](C)CN(C)[C@H](C)[C@@H](O)[C@]1(C)O", "values": [{"measurement": "MIC", "setting": "Escherichia coli", "result": 1.56, "unit": "µg/mL"}, {"measurement": "MIC", "setting": "Pasteurella multocida", "result": 0.1, "unit": "µg/mL"}, {"measurement": "ED50", "setting": "Mus musculus", "result": "> 80", "unit": "mg/kg"}]}, {"smiles": "C#C[C@@]1(O)[C@H](C)O[C@@H](O[C@H]2[C@H](C)[C@@H](O[C@@H]3O[C@H](C)C[C@H](N(C)C)[C@H]3O)[C@](C)(O)C[C@@H](C)CN[C@H](C)[C@@H](O)[C@](C)(O)[C@@H](CC)OC(=O)[C@@H]2C)C[C@@]1(C)OC", "values": [{"measurement": "MIC", "setting": "Escherichia coli", "result": 3.13, "unit": "µg/mL"}, {"measurement": "MIC", "setting": "Pasteurella multocida", "result": "< 0.1", "unit": "µg/mL"}, {"measurement": "ED50", "setting": "Mus musculus", "result": 24, "unit": "mg/kg"}]}, {"smiles": "CC[C@H]1OC(=O)[C@H](C)[C@@H](O[C@H]2C[C@@](C)(OC)[C@@](O)(C#CCOC)[C@H](C)O2)[C@H](C)[C@@H](O[C@@H]2O[C@H](C)C[C@H](N(C)C)[C@H]2O)[C@](C)(O)C[C@@H](C)CN(C)[C@H](C)[C@@H](O)[C@]1(C)O", "values": [{"measurement": "MIC", "setting": "Escherichia coli", "result": 0.39, "unit": "µg/mL"}, {"measurement": "MIC", "setting": "Pasteurella multocida", "result": 0.05, "unit": "µg/mL"}, {"measurement": "ED50", "setting": "Mus musculus", "result": 29, "unit": "mg/kg"}]}, {"smiles": "CC[C@H]1OC(=O)[C@H](C)[C@@H](O[C@H]2C[C@@](C)(OC)[C@@](O)(C#CCN(C)C)[C@H](C)O2)[C@H](C)[C@@H](O[C@@H]2O[C@H](C)C[C@H](N(C)C)[C@H]2O)[C@](C)(O)C[C@@H](C)CN[C@H](C)[C@@H](O)[C@]1(C)O", "values": [{"measurement": "MIC", "setting": "Escherichia coli", "result": 1.56, "unit": "µg/mL"}, {"measurement": "MIC", "setting": "Pasteurella multocida", "result": 0.2, "unit": "µg/mL"}, {"measurement": "ED50", "setting": "Mus musculus", "result": 22, "unit": "mg/kg"}]}, {"smiles": "CCCC[C@@]1(O)[C@H](C)O[C@@H](O[C@H]2[C@H](C)[C@@H](O[C@@H]3O[C@H](C)C[C@H](N(C)C)[C@H]3O)[C@](C)(O)C[C@@H](C)CN[C@H](C)[C@@H](O)[C@](C)(O)[C@@H](CC)OC(=O)[C@@H]2C)C[C@@]1(C)OC", "values": [{"measurement": "MIC", "setting": "Escherichia coli", "result": 12.5, "unit": "µg/mL"}, {"measurement": "MIC", "setting": "Pasteurella multocida", "result": 0.78, "unit": "µg/mL"}]}, {"smiles": "CCC[C@@]1(O)[C@H](C)O[C@@H](O[C@H]2[C@H](C)[C@@H](O[C@@H]3O[C@H](C)C[C@H](N(C)C)[C@H]3O)[C@](C)(O)C[C@@H](C)CN[C@H](C)[C@@H](O)[C@](C)(O)[C@@H](CC)OC(=O)[C@@H]2C)C[C@@]1(C)OC", "values": [{"measurement": "MIC", "setting": "Escherichia coli", "result": 1.56, "unit": "µg/mL"}, {"measurement": "MIC", "setting": "Pasteurella multocida", "result": 0.2, "unit": "µg/mL"}, {"measurement": "ED50", "setting": "Mus musculus", "result": 81, "unit": "mg/kg"}]}]}
